Assay results: ChEMBL document CHEMBL1137858, “Formation of squaric acid amides of anthracycline antibiotics. Synthesis and cytotoxic properties” (Bioorg Med Chem Lett, 2004)
Values after ≈ are worked out from the molar mass of the structure shown.

Tests used:
[1] = test system: MCF7; experiment: Percent control of human mammary adenocarcinoma MCF-7 cell line proliferation at 3 ng/mL; assay type: functional
Outline: (§1)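 MCF-7 human mammary adenocarcinoma cells (5 · 10^3) seeded in 24-well plates in RPMI-1640 with 10% fetal calf serum, penicillin (50 unit/mL) and streptomycin, 37 C, 5% CO2. Compounds added 3 h after plating. After 24 h exposure, medium replaced and cultures incubated a further 72 h. Cell population measured by MTT absorbance. IC50 values calculated from the data.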

[2] = test system: MCF7; experiment: Percent control of human mammary adenocarcinoma MCF-7 cell line proliferation at 30 ng/mL; assay type: functional; outline: as §1
[3] = test system: MCF7; experiment: Percent control of human mammary adenocarcinoma MCF-7 cell line proliferation at 300 ng/mL; assay type: functional; outline: as §1
[4] = test system: MCF7; experiment: Concentration required to inhibit proliferation of human mammary adenocarcinoma MCF-7 cell line was determined using MTT assay; assay type: functional, cell-based; outline: as §1
[5] = test system: MCF7; experiment: Percent control of human mammary adenocarcinoma MCF-7 cell line proliferation at 0.3 ng/mL; assay type: functional; outline: as §1

| IC50 [4] | Structure (SMILES) | Control [1] | Control [2] | Control [3] | Control [5] |
| --- | --- | --- | --- | --- | --- |
| 0.109 µg/mL (≈ 0.0958 µM) | COc1cccc2c1C(=O)c1c(O)c3c(c(O)c1C2=O)C[C@@](O)(C(C)=O)C[C@@H]3OC1CC(/N=c2/c(O)c(O)/c2=N/C2CC(O[C@@H]3C[C@@](O)(C(C)=O)Cc4c(O)c5c(c(O)c43)C(=O)c3c(OC)cccc3C5=O)OC(C)C2O)C(O)C(C)O1 (stereo partly drawn) | 72.7% | 60.7% | 42% |  |
| > 0.3 µg/mL | COc1cccc2c1C(=O)c1c(O)c3c(c(O)c1C2=O)C[C@@](O)(C(=O)CO)C[C@@H]3OC1CC(/N=c2/c(O)c(O)/c2=N\CCCCCC/N=c2\c(O)c(O)\c2=N\C2CC(O[C@H]3C[C@](O)(C(=O)CO)Cc4c(O)c5c(c(O)c43)C(=O)c3c(OC)cccc3C5=O)OC(C)C2O)C(O)C(C)O1 (stereo partly drawn) | 87% | 86.1% | 82.4% |  |
| 0.087 µg/mL (≈ 0.0655 µM) | COc1cccc2c1C(=O)c1c(O)c3c(c(O)c1C2=O)C[C@@](O)(C(C)=O)C[C@@H]3OC1CC(/N=c2/c(O)c(O)/c2=N\CCCCCC/N=c2\c(O)c(O)\c2=N\C2CC(O[C@H]3C[C@](O)(C(C)=O)Cc4c(O)c5c(c(O)c43)C(=O)c3c(OC)cccc3C5=O)OC(C)C2O)C(O)C(C)O1 (stereo partly drawn) | 104% | 50% | 32% |  |
|  | COc1cccc2c1C(=O)c1c(O)c3c(c(O)c1C2=O)C[C@@](O)(C(=O)CO)C[C@@H]3O[C@H]1C[C@H](N)[C@H](O)[C@H](C)O1.Cl [DOXORUBICIN HYDROCHLORIDE] | 41% | 35.3% | 14.9% | 74.7% |
| 0.299 µg/mL (≈ 0.48 µM) | COc1c(NC2CC(O[C@H]3C[C@](O)(C(C)=O)Cc4c(O)c5c(c(O)c43)C(=O)c3c(O)cccc3C5=O)OC(C)C2O)c(=O)c1=O (stereo partly drawn) | 89.7% | 81% | 46.3% |  |
| > 0.3 µg/mL | COc1cccc2c1C(=O)c1c(O)c3c(c(O)c1C2=O)C[C@@](O)(C(C)=O)C[C@@H]3OC1CC(Nc2c(OC)c(=O)c2=O)C(O)C(C)O1 (stereo in doubt; 5) | 85% | 74.7% | 77.8% |  |
| > 0.3 µg/mL | COc1cccc2c1C(=O)c1c(O)c3c(c(O)c1C2=O)C[C@@](O)(C(=O)CO)C[C@@H]3OC1CC(/N=c2/c(O)c(O)/c2=N/C2CC(O[C@@H]3C[C@@](O)(C(=O)CO)Cc4c(O)c5c(c(O)c43)C(=O)c3c(OC)cccc3C5=O)OC(C)C2O)C(O)C(C)O1 (stereo partly drawn) | 88% | 84.5% | 68.4% |  |

| Structure (SMILES) | IC50 [4] | Control [1] | Control [2] | Control [3] | Control [5] |
| --- | --- | --- | --- | --- | --- |
| CC(=O)[C@]1(O)Cc2c(O)c3c(c(O)c2[C@@H](OC2CC(N)C(O)C(C)O2)C1)C(=O)c1c(O)cccc1C3=O.Cl (stereo partly drawn) | 0.0483 µg/mL | 93.2% | 77% | 9.1% | 107% |
